This note sets out measurements from ChEMBL document CHEMBL1127371, “Acyl CoA:cholesterol acyltransferase (ACAT) inhibitors: synthesis and structure-activity relationship studies of a new series of trisubstituted imidazoles” (J Med Chem, 1994).

Each structure is given as a SMILES string. “And” between values parts separate entries of the source, which are not always exact repeats. Equal values may be shown once.

As a reminder, the IC50 is the concentration that gives 50% inhibition.

The target of test [1] is T1, Sterol O-acyltransferase 1 (Rattus norvegicus, UniProt O70536).
T1 sequence (O70536 whole entry): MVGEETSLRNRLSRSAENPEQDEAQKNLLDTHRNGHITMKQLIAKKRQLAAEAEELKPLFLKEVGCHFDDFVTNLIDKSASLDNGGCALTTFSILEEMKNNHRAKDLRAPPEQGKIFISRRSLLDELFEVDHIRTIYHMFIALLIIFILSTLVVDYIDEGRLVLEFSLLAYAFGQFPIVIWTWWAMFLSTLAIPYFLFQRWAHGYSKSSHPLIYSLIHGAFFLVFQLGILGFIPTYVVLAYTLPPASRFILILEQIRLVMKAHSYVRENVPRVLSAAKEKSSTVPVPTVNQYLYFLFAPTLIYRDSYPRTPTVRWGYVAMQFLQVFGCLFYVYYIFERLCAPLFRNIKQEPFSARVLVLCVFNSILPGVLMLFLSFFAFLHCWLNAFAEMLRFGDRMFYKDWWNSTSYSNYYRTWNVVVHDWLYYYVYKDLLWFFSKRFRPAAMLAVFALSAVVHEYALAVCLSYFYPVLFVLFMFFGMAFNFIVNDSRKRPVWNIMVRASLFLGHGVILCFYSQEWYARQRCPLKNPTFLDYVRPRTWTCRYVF
The experiment in a line: In vitro inhibition of Acyl coenzyme A:cholesterol acyltransferase in rat hepatic microsomes. The arrangement: species or system Liver. The gist of the method:
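Rat hepatic microsomes were incubated with labelled oleoyl-CoA, and formation of labelled cholesterol oleate was measured (pmol/min/mg). Assays were run in duplicate with at least four inhibitor concentrations bracketing the IC50.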

For test [2], the system named is Cricetinae gen. sp. As to the kind of experiment: Tested anti-hypercholesterolaemic value(AHV) is the ratio of observed reduction in serum cholesterol to difference between control and baseline levels x100 at 10 mg/kg/day dose. The format is functional.
Test [3] is filed under the species Mesocricetus auratus. The experiment in a line: Evaluated for Syrian hamsters fed with a 0.8% cholesterol-supplemented chow diet for 7 days.
The species named for test [4] is Mesocricetus auratus. As to the kind of experiment: Evaluated for Syrian hamsters fed with a 2.5% cholesterol-supplemented chow diet for 3 days.
Test [5] is filed under the species Mesocricetus auratus. The experiment in a line: Evaluated for Syrian hamsters fed with 0.8% cholesterol-supplemented chow diet for 7 days.
Test [6] is filed under the species Mesocricetus auratus. As to the kind of experiment: Evaluated for Syrian hamsters fed with 2.5% cholesterol-supplemented chow diet for 3 days.

In test [1], `CCCCCCCN(CCCCCSc1nc(-c2ccccc2)c(-c2ccccc2)[nH]1)C(=O)NCCC` showed a 50% inhibitory concentration (IC50) of 10 nM. Besides, the AHV in test [2] was found to be 74%. For the same compound, in test [3], the Serum cholesterol was 199 mg %. `CCCCCCCCNC(=O)N(CCCCCSc1nc(-c2ccccc2)c(-c2ccccc2)[nH]1)c1c(F)cc(F)cc1F`: the IC50 in test [1] was found to be 20 nM. On the same count and under the same terms, then `CCCCCCCN(CCCCCSc1nc(-c2ccccc2)c(-c2ccccc2)[nH]1)C(=O)c1ccc(F)cc1F`, with 60 nM.

As for `CCCCCCCN(CCCCCS(=O)(=O)c1nc(-c2ccccc2)c(-c2ccccc2)[nH]1)C(=O)Nc1ccc(F)cc1F`, the IC50 in test [1] was 16 nM. The AHV in test [2] is on record as 30%. Further, in test [3], the Serum cholesterol is 318 mg %. Consider `CCCCCCCCNC(=O)N(CCCCCSc1nc(-c2ccccc2)c(-c2ccccc2)[nH]1)c1ccc(F)cc1F`, for which the concentration for half-maximal inhibition (IC50) in test [1] came to 40 nM. Still for that read-out and setting: to `CC(C)NC(=O)N(CCCCCSc1nc(-c2ccccc2)c(-c2ccccc2)[nH]1)c1ccc(F)cc1F` belongs 40 nM. In test [1], `CCCCCCCN(CCCCCSc1nc(-c2ccccc2)c(-c2ccccc2)[nH]1)C(=O)Nc1ccc([N+](=O)[O-])cc1` showed a concentration for half-maximal inhibition (IC50) of 80 nM. The AHV in test [2] is listed as 38%. The compound also returned a Serum cholesterol in test [3] of 277 mg %.

In test [1], `O=C(NCCCCCSc1nc(-c2ccccc2)c(-c2ccccc2)[nH]1)Nc1ccc(F)cc1F` displayed an IC50 of 400 nM. This counts as sub-micromolar. With `CCCCCCCN(CCCCCSc1nc(-c2ccccc2)c(-c2ccccc2)n1-c1ccccc1)C(=O)Nc1ccc(F)cc1F`, the 50% inhibitory concentration (IC50) in test [1] is greater than 50000 nM. On the same count and under the same terms, to `CCCCCCCN(CCCCCSc1nc(-c2ccccc2)c(-c2ccccc2)[nH]1)C(=O)CC1CCCCC1` belongs 30 nM. Consider `CCCCCCCN(CCCCC[S+]([O-])c1nc(-c2ccccc2)c(-c2ccccc2)[nH]1)C(=O)Nc1ccc(F)cc1F` (stereo not drawn), for which half-maximal inhibition in test [1] (IC50) required 8 nM. The AHV in test [2] came out at 49%. Moreover, the Serum cholesterol in test [3] worked out at 278 mg %. `CCCCCCCN(CCSc1nc(-c2ccccc2)c(-c2ccccc2)[nH]1)C(=O)Nc1ccc(F)cc1F` yielded an IC50 in test [1] of 70 nM. `CCCCCCCN(CCCCCSc1nc(-c2ccccc2)c(-c2ccccc2)[nH]1)C(N)=O` gave an IC50 in test [1] of 910 nM.

For the compound `CCCCCCCN(CCCCCSc1nc(-c2ccccc2)c(-c2ccccc2)[nH]1)C(=O)Cc1ccc(-c2ccccc2)cc1`, inhibition in test [1] was half-maximal at 160 nM (IC50). Still for that read-out and setting: to `CC(C)c1cccc(C(C)C)c1NC(=O)NCCCCCSc1nc(-c2ccccc2)c(-c2ccccc2)[nH]1` belongs 510 nM; to `CCCCCCCN(CCCCCSc1nc(-c2ccccc2)c(-c2ccccc2)[nH]1)C(=O)C(C)C`, 100 nM. On to `CCCCCCCN(CCCCCSc1nc(-c2ccccc2)c(-c2ccccc2)[nH]1)C(=O)Cc1ccc(F)cc1F`, for which half-maximal inhibition in test [1] (IC50) required 25 nM. On the same count and under the same terms, then `O=C(Nc1ccc(F)cc1F)N(CCCCCSc1nc(-c2ccccc2)c(-c2ccccc2)[nH]1)CCCc1ccccc1`, with 30 nM; and `CCCCCCCN(Cc1ccc(CSc2nc(-c3ccccc3)c(-c3ccccc3)[nH]2)cc1)C(=O)Nc1ccc(F)cc1F`, with 200 nM.

The compound `CCCCCCCN(CCCCCSc1nc(-c2ccccc2)c(-c2ccccc2)[nH]1)C(=O)Nc1ccc(-c2ccccc2)cc1` returned an IC50 in test [1] of 70 nM.

`CCCCCCCN(CCCCCSc1nc(-c2ccccc2)c(-c2ccccc2)n1C)C(=O)Nc1ccc(F)cc1F` came in with a 50% inhibitory concentration (IC50) in test [1] of 3600 nM.

The compound `CCCCCCCN(CCCCCSc1ncc(-c2ccccc2)n1-c1ccccc1)C(=O)Nc1ccc(F)cc1F` had a half-maximal inhibitory concentration (IC50) in test [1] of 7200 nM. Same read-out and setting: to `CCCCCCCN(CCCCCSc1nc(-c2ccccc2)c(-c2ccccc2)[nH]1)C(=O)OC1CCCCC1` belongs 50 nM; to `CCCCCCCN(CCCCCSc1nc(-c2ccccc2)c(-c2ccccc2)[nH]1)C(=O)Oc1ccccc1`, 20 nM; to `CCCCCCCN(CC(C)(C)CCSc1nc(-c2ccccc2)c(-c2ccccc2)[nH]1)C(=O)Nc1ccc(F)cc1F`, 70 nM. `CCCCCCCN(CCCCCSc1nc(-c2ccccc2)c(-c2ccccc2)[nH]1)C(=O)OCCC` gave an IC50 in test [1] of 34 nM. This IC50 is about 2.1-fold lower than that of the compound before. On the same count and under the same terms, to `CCCCCCCN(CCCCCSc1nc(-c2ccccc2)c(-c2ccccc2)[nH]1)/C(S)=N\c1ccc(F)cc1F` belongs 58 nM; to `CCCCCCCN(CCCCCSc1nc(-c2ccccc2)c(-c2ccccc2)[nH]1)C(=O)NC(C)C`, 20 nM; to `CCCCCCCN(Cc1cccc(CSc2nc(-c3ccccc3)c(-c3ccccc3)[nH]2)c1)C(=O)Nc1ccc(F)cc1F`, 30 nM.

For the compound `CCCCCCCN(CCCCCSc1nc(-c2ccccc2)c(-c2ccccc2)[nH]1)C(=O)Nc1c(C(C)C)cccc1C(C)C`, in test [1], the concentration for half-maximal inhibition (IC50) worked out at 230 nM. This IC50 is about 7.7-fold higher than that of the compound before. The same measure, in the same setting: then `CCCCCCCN(CCCCCSc1nc(-c2ccccc2)c(-c2ccccc2)[nH]1)C(=O)c1ccccc1`, with 50 nM; and `CCCCCCCN(CCCCCNc1nc(-c2ccccc2)c(-c2ccccc2)[nH]1)C(=O)Nc1ccc(F)cc1F`, with 3500 nM. Turning to `CCCCCCCN(CCCCCSc1nc(-c2ccccc2)c(-c2ccccc2)[nH]1)C(=O)Nc1c(F)cc(F)cc1F`, in test [1], the IC50 was found to be 16 nM. Besides, in test [2], the AHV came out at 51%. The same compound gave a Serum cholesterol in test [4] of 218 mg %.

`CCCCCCCCNC(=O)N(CCCCCSc1nc(-c2ccccc2)c(-c2ccccc2)[nH]1)c1ccccc1` yielded an IC50 in test [1] of 10 nM. Also, in test [4], the Serum cholesterol was found to be 268 mg %. In turn, `CCCCCCCN(CCCCCCc1nc(-c2ccccc2)c(-c2ccccc2)[nH]1)C(=O)Nc1ccc(F)cc1F` returned a half-inhibitory concentration (IC50) in test [1] of 280 nM.

As to `CC(C)NC(=O)N(CCCCCSc1nc(-c2ccccc2)c(-c2ccccc2)[nH]1)c1ccccc1`, in test [1], half-maximal inhibition (IC50) required 80 nM. Regarding `CCCCCCCN(CCCCCCCCSc1nc(-c2ccccc2)c(-c2ccccc2)[nH]1)C(=O)Nc1ccc(F)cc1F`, the IC50 in test [1] is 8 nM. In test [4], the Serum cholesterol was found to be 271 mg %.

In turn, `CCCCCCCCNC(=O)N(CCCCCSc1nc(-c2ccccc2)c(-c2ccccc2)[nH]1)Cc1ccccc1` gave a 50% inhibitory concentration (IC50) in test [1] of 150 nM.

As for `O=C(Nc1ccc(F)cc1F)N(CCCCCSc1nc(-c2ccccc2)c(-c2ccccc2)[nH]1)CCCCc1ccccc1`, in test [1], the IC50 is 50 nM.

The compound `CCCCCCCN(CCCCCSc1ncc[nH]1)C(=O)Nc1ccc(F)cc1F` registered an IC50 in test [1] of 2900 nM. Against the preceding compound, the IC50 is about 58-fold higher. Same read-out and setting: then `O=C(Nc1ccc(F)cc1F)N(CCCCCSc1nc(-c2ccccc2)c(-c2ccccc2)[nH]1)Cc1ccccc1`, with 200 nM; and `CCCN(CCCCCSc1nc(-c2ccccc2)c(-c2ccccc2)[nH]1)C(=O)Nc1ccc(F)cc1F`, with 30 nM. In test [1], `CCCCCCCN(CCCCCSc1nc(-c2ccccc2)cn1-c1ccccc1)C(=O)Nc1ccc(F)cc1F` yielded an IC50 of 42000 nM. For `CCCCCCCN(CCCCCSc1nc(-c2ccccc2)c(-c2ccccc2)[nH]1)/C(S)=N\c1c(F)cc(F)cc1F`, in test [1], the IC50 was 30 nM. Same read-out and setting: then `CCCCCCCN(CCCCCSc1nc(-c2ccccc2)c(-c2ccccc2)[nH]1)C(=O)Nc1ccccc1`, with 23 nM. The same measure, in the same setting: then `CCCCCCCN(CCCCCSc1nc(-c2ccccc2)c(-c2ccccc2)[nH]1)C(=O)NC`, with 40 nM; and `CCCCCCCN(CCCCCSc1nc(-c2ccccc2)c(-c2ccccc2)[nH]1)C(N)=Nc1ccccc1`, with 3160 nM.

Consider `CCCCCCCN(CCCCCSc1nc(-c2ccccc2)c(-c2ccccc2)[nH]1)C(=O)Nc1ccc(F)cc1F` [LECIMIBIDE], for which the AHV in test [2] is 59% and 61%. Moreover, the figures for the Serum cholesterol in test [5] and in test [6] were 253 mg % and 205 mg %, respectively. In the case of `O=C(Nc1ccc(F)cc1F)N(CCCCCSc1nc(-c2ccccc2)c(-c2ccccc2)[nH]1)CCc1ccccc1`, in test [1], the half-inhibitory concentration (IC50) was 170 nM. On the same count and under the same terms, then `CCCCCCCN(CCCCCSc1nc(-c2ccccc2)c(-c2ccccc2)[nH]1)C(=O)NC1CCCCC1`, with 10 nM; and `CCCCCCCN(Cc1ccccc1CSc1nc(-c2ccccc2)c(-c2ccccc2)[nH]1)C(=O)Nc1ccc(F)cc1F`, with 3600 nM. `CCCCCCCN(CCCCCSc1nc(-c2ccccc2)c(-c2ccccc2)[nH]1)C(=O)CCC` had an IC50 in test [1] of 30 nM. The AHV in test [2] is recorded as 43%. This compound yielded a Serum cholesterol in test [3] of 245 mg %.
